Assays:
[1] = tested on: newborn hippocampal neurons; details: cited from earlier work
[2] = tested on: dopaminergic neurons within the SNc; details: cited from earlier work
[3] = tested on: motor neurons in the spinal cord; details: cited from earlier work
[4] = cited from earlier work
[5] = cited from earlier work; remark: listed apart in the source
[6] = cited from earlier work; remark: listed apart in the source
[7] = tested on: newborn hippocampal neurons; test: In vivo hippocampal neuroprotection assay; parameters: species or system mouse; details: for number of surviving newborn hippocampal neurons (BrdU+ cells): ICV 10 μM, Figure 1
In short: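 Adult (12-week) wild-type […] mice, environmentally deprived, four per group. Compound was infused ICV into the left lateral ventricle by implanted osmotic minipump (0.5 μL/h, 7 days) or given IP twice daily. BrdU 50 mg/kg/day IP for 6 days; perfused 24 h after last BrdU. Anti-BrdU staining after formamide/SSC and HCl unmasking. BrdU+ SGZ/dentate cells counted contralaterally, every fifth section, normalized to dentate gyrus volume.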

[8] = tested on: dopaminergic neurons within the SNc; test: MPTP model of Parkinson's disease; assay type: in vivo, mouse; details: BID, 21 days after MPTP; for rescue of TH+ neurons: 10 mg kg^–1 day^–1, IP
In short: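 Adult male C57Bl/6 mice, individually housed 1 week, received free-base MPTP 30 mg/kg/day IP for 5 days. Compound or vehicle was started on day 6, 24 h after the last MPTP dose, and given twice daily for 21 days. After perfusion and fixation in 4% paraformaldehyde, every fourth section through striatum and SNc was stained for tyrosine hydroxylase. TH+ cells were counted blinded; mean ± SEM.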

[9] = Pharmacokinetic analysis, plasma and brain levels; assay type: in vivo, mouse; details: single time point (6 h) after IP 1, 3, 10 or 30 mg/kg, Figure S3
In short: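 Compound in 5% DMSO/10% cremophor EL/85% D5W (pH 7.2) was dosed to adult mice (0.2 mL total). Mice were killed by CO2. Plasma came from ACD-treated blood spun at 9300g. Brains were rinsed in PBS and homogenized in 3 volumes of PBS. Plasma or lysate (100 μL) was precipitated with 200 μL acetonitrile/0.15% formic acid and spun at 13120g for 5 min. Supernatant was analysed by HPLC/MS/MS.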

CYP3A4 = CYP3A4 (Homo sapiens, UniProt P08684); test: Cytochrome P450 inhibition, CYP3A4; assay type: in vitro ADME
CYP2C9 = CYP2C9 (Homo sapiens, UniProt P11712); test: Cytochrome P450 inhibition, CYP2C9; assay type: in vitro ADME
CYP3D6 = CYP3D6 (Homo sapiens, UniProt P10635); test: Cytochrome P450 inhibition, CYP3D6; assay type: in vitro ADME
CYP2C8 = target: T1, CYP2C8 (Homo sapiens, UniProt P10632); test: Cytochrome P450 inhibition, CYP2C8; assay type: in vitro ADME
T1 sequence (P10632 1-490): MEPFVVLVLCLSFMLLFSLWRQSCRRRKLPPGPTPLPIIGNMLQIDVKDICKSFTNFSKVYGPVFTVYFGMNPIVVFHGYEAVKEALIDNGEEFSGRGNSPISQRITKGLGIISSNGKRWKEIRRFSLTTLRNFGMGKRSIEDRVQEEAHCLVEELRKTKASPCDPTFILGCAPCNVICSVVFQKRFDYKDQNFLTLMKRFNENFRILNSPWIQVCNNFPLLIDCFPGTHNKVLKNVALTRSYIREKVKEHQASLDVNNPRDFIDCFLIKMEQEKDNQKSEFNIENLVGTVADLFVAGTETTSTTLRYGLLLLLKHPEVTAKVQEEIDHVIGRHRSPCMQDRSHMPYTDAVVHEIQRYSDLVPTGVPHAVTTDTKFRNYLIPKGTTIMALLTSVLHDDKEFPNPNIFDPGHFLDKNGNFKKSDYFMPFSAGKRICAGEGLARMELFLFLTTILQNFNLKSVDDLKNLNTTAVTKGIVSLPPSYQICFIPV

CYP2B6 = target: T2, CYP2B6 (Homo sapiens, UniProt P20813); test: Cytochrome P450 inhibition, CYP2B6; assay type: in vitro ADME
T2 sequence (P20813 1-491): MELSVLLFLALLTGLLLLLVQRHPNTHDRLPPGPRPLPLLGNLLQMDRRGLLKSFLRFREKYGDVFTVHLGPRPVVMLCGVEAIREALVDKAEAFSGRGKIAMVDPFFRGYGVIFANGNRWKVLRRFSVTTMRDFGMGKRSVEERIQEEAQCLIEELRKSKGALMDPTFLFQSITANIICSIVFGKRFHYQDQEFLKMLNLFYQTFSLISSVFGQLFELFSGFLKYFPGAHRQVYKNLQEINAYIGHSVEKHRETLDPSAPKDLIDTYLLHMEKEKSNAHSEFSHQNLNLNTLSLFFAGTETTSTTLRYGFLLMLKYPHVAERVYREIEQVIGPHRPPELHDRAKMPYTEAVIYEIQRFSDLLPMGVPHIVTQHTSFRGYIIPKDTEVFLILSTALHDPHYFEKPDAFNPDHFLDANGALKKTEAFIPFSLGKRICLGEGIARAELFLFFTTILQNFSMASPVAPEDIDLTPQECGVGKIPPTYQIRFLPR

μ-opioid receptor = μ-opioid receptor (Homo sapiens, UniProt P35372); test: Psychoactive Drug Screening Program competition binding, μ-opioid receptor; details: read-out: IC50 μ-opioid receptor; ligand displacement, PDSP
[10] = Long-term treatment tolerability; assay type: in vivo
[11] = tested on: cerebral cortical neurons; details: cited from earlier work

CYP2C9, sequence (P11712 whole entry): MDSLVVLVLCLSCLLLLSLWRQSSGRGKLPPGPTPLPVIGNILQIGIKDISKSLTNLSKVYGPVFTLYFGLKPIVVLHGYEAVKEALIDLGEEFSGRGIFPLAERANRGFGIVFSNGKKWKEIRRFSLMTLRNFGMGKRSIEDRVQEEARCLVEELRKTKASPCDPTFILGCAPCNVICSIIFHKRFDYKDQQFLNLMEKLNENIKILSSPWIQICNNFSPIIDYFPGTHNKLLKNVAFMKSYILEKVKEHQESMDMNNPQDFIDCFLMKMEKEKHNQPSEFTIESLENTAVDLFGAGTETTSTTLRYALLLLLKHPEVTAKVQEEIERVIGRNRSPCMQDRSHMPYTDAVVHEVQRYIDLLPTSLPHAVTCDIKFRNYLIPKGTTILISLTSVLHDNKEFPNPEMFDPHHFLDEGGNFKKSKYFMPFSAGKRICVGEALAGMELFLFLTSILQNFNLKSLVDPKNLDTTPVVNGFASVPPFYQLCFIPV
CYP3D6, sequence (P10635 whole entry): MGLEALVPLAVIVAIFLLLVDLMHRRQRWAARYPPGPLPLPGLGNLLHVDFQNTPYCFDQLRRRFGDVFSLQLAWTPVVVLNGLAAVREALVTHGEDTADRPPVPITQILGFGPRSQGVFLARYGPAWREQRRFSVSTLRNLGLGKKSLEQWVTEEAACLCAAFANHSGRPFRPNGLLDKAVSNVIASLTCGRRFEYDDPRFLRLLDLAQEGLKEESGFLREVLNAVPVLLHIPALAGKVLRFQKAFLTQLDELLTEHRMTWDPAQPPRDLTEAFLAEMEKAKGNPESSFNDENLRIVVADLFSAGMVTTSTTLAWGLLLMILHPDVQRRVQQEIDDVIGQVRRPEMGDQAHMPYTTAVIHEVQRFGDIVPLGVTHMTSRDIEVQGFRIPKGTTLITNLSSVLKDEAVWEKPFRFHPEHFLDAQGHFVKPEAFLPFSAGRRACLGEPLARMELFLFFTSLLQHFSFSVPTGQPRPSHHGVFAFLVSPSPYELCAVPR
μ-opioid receptor, sequence (P35372 whole entry, species assumed): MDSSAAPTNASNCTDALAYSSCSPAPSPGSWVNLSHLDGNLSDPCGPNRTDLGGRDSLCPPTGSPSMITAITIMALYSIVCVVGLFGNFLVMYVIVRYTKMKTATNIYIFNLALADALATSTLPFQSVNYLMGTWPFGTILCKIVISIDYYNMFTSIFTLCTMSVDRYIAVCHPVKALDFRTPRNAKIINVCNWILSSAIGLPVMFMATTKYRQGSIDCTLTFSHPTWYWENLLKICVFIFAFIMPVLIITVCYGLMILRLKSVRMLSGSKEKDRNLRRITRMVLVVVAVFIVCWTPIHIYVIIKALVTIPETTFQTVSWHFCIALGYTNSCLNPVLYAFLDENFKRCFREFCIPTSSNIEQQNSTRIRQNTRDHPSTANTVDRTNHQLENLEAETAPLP
CYP3A4, sequence (P08684 whole entry): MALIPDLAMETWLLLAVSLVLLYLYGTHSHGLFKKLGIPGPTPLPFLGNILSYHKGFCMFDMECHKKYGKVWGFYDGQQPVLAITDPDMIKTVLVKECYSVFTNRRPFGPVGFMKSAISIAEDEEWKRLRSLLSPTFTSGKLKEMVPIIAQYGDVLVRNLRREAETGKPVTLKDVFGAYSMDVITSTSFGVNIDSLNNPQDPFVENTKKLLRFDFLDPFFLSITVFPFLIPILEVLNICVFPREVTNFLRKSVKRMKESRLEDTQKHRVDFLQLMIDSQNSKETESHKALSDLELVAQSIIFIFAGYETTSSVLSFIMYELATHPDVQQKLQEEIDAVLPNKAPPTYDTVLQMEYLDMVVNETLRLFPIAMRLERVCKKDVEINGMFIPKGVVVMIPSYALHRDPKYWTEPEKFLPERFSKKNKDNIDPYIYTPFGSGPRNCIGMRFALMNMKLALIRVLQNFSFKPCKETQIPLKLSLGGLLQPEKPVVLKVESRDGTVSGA

OC(CNc1ccccc1)Cn1c2ccc(Br)cc2c2cc(Br)ccc21 (stereo not drawn) [compound 1]
number of surviving newborn hippocampal cells ([1]; unbiased in vivo screen, 1 week): approximately doubled
protection of neurons in the substantia nigra, MPTP mouse model [2]: protect neurons in the substantia nigra
motor neuron cell death in spinal cord of G93A SOD1 transgenic mice [3]: minimize motor neuron cell death in the spinal cord
antidepressant effect [4]: antidepressant activity
neuroprotective effect in age-related cognitive decline [5]: neuroprotective effects
neuroprotective effect in retinal degeneration [6]: neuroprotective effects

COc1cccc(NC[C@H](F)Cn2c3ccc(Br)cc3c3cc(Br)ccc32)n1 [(−)-15, (S)-N-(3-(3,6-Dibromo-9H-carbazol-9-yl)-2-fluoropropyl)-6-methoxypyridin-2-amine]
enantiomer-specific neuroprotective activity in mouse model of neurogenesis ([7]; pure enantiomers dosed ICV 7 days, Figure 2): highly active
neuroprotective activity in MPTP model (enantiomers) ([8]; IP, Figure 3): strongly protective
plasma and brain concentrations compared with racemic 15 [9]: indistinguishable
CYP3A4 sensitivity (CYP3A4): insensitive
CYP2C9 sensitivity (CYP2C9): insensitive
CYP3D6 sensitivity (CYP3D6): insensitive
CYP2C8 sensitivity (CYP2C8): insensitive
CYP2B6 sensitivity (CYP2B6): insensitive
IC50 (μ-opioid receptor): 8.2 µM

NCC(O)Cn1c2ccc(Br)cc2c2cc(Br)ccc21 (stereo not drawn) [compound 16, 1-Amino-3-(3,6-dibromo-9H-carbazol-9-yl)propan-2-ol]
number of surviving newborn hippocampal neurons (BrdU+ cells) ([7]; 7 days): increase in the number of BrdU+ cells compared with vehicle

[N-]=[N+]=NCC(F)Cn1c2ccc(Br)cc2c2cc(Br)ccc21 (stereo not drawn) [compound 11, 9-(3-Azido-2-fluoropropyl)-3,6-dibromo-9H-carbazole]
number of surviving newborn hippocampal neurons (BrdU+ cells) ([7]; 7 days): inactive

Cl.NCC(F)Cn1c2ccc(Br)cc2c2cc(Br)ccc21 (stereo not drawn) [compound 12, 3-(3,6-Dibromo-9H-carbazol-9-yl)-2-fluoropropan-1-amine]
number of surviving newborn hippocampal neurons (BrdU+ cells) ([7]; 7 days): increase in the number of BrdU+ cells compared with vehicle

COc1cccc(NCC(O)Cn2c3ccc(Br)cc3c3cc(Br)ccc32)n1 (stereo not drawn) [compound 17, 1-(3,6-Dibromo-9H-carbazol-9-yl)-3-((6-methoxypyridin-2-yl)amino)propan-2-ol]
number of surviving newborn hippocampal neurons (BrdU+ cells) ([7]; 7 days): increase in the number of BrdU+ cells compared with vehicle

COc1cccc(NCC(F)Cn2c3ccc(Br)cc3c3cc(Br)ccc32)n1 (stereo not drawn) [compound 15, N-(3-(3,6-Dibromo-9H-carbazol-9-yl)-2-fluoropropyl)-6-methoxypyridin-2-amine]
number of surviving newborn hippocampal neurons (BrdU+ cells) ([7]; 7 days): approximately doubled
dose at which active in hippocampal neuroprotection ([7]; IP, 7 days): 1 mg kg^–1 day^–1
dose at which ceiling of efficacy is reached in hippocampal neuroprotection ([7]; IP, 7 days): 10 mg kg^–1 day^–1
rescue of TH+ neurons [8]: over 85%
dose showing significant neuroprotective effect in MPTP model ([8]; IP): 1 mg kg^–1 day^–1
impact on weight, behavior, or appearance ([10]; up to 10 mg kg^–1 day^–1 for 21 days): no negative impact on the weight, behavior, or appearance

COc1cccc(NCC(F)Cn2c3ccc(Br)cc3c3cc(Br)ccc32)c1 (stereo not drawn) [compound 2]
rescue of TH+ neurons [8]: around 75%
dose showing significant neuroprotective effect in MPTP model ([8]; IP): 5 mg kg^–1 day^–1
impact on weight, behavior, or appearance ([10]; up to 40 mg kg^–1 day^–1 for 21 days): no negative impact on the weight, behavior, or appearance
activity in the in vivo hippocampal neuroprotection assay ([1]; previous studies): substantially improved the activity
protection of neurons in the substantia nigra, MPTP mouse model [2]: protect neurons in the substantia nigra
motor neuron cell death in spinal cord of G93A SOD1 transgenic mice [3]: minimize motor neuron cell death in the spinal cord
protection of cerebral cortical neurons, moderate fluid percussion TBI [11]: protect rat cerebral cortical neurons
antidepressant effect [4]: exert antidepressant effects

Reference: publication PMC4206694 (Journal of Medicinal Chemistry, 2014)
